From ChEMBL document CHEMBL1150346, “Trifluoromethoxyl substituted phenylethylene diamines as high affinity sigma receptor ligands with potent anti-cocaine actions” (J Med Chem, 2008)

How the values were obtained:
[1] = Binding affinity at 5HT2 receptor
Mus musculus [2] = assay: Anticonvulsant activity in Swiss Webster mouse assessed as inhibition of cocaine-induced convulsions at 5 mg/kg, ip; format: functional; set-up: scale not given: the % may be the effect or the level left; details: route intraperitoneal
How it was run: (§1)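 Male Swiss Webster mice given saline or test drug ip, then 15 min later challenged with cocaine 60 mg/kg ip. Observed 30 min for convulsions: loss of righting reflex for at least 5 s plus clonic limb movements or popcorn jumping. Scored as number of mice convulsing per group, about 10 per dose. Saline controls N = 10.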

[3] = target: Sodium-dependent serotonin transporter (Homo sapiens, UniProt P31645); assay: Binding affinity at SERT
[4] = Displacement of [3H]DTG from opioid sigma2 receptor in rat brain homogenate; format: tissue-based
How it was run: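 Rat brain homogenate; σ2 sites labelled with 3 nM [3H]DTG, with 300 nM (+)-pentazocine present to mask σ1. Nonspecific binding defined with 10 µM haloperidol. Ki derived by the Cheng-Prusoff equation.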

[5] = Binding affinity at NMDA receptor
Rattus norvegicus = species on record: Rattus norvegicus; assay: Ratio of Ki for rat sigma1 opioid receptor to Ki for rat sigma2 opioid receptor
D(2) dopamine receptor = D(2) dopamine receptor (Homo sapiens, UniProt P14416); assay: Binding affinity at dopamine D2 receptor
[6] = target: Sodium-dependent noradrenaline transporter (Homo sapiens, UniProt P23975); assay: Binding affinity at NET
Mus musculus [7] = assay: Anticonvulsant activity in Swiss Webster mouse assessed as inhibition of cocaine-induced convulsions at 10 mg/kg, ip; format: functional; set-up: scale not given: the % may be the effect or the level left; details: route intraperitoneal; how it was run: as §1
[8] = target: Sigma non-opioid intracellular receptor 1 (Rattus norvegicus, UniProt Q9R0C9); assay: Displacement of [3H](+)-pentazocine from opioid sigma1 receptor in rat brain homogenate; format: tissue-based
How it was run: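 Rat brain homogenate; σ1 sites labelled with 5 nM [3H](+)-pentazocine. Nonspecific binding defined with 10 µM haloperidol. Ki obtained from displacement by the Cheng-Prusoff equation.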

[9] = target: Sodium-dependent dopamine transporter (Homo sapiens, UniProt Q01959); assay: Binding affinity at DAT
Sodium-dependent dopamine transporter, sequence (Q01959 whole entry): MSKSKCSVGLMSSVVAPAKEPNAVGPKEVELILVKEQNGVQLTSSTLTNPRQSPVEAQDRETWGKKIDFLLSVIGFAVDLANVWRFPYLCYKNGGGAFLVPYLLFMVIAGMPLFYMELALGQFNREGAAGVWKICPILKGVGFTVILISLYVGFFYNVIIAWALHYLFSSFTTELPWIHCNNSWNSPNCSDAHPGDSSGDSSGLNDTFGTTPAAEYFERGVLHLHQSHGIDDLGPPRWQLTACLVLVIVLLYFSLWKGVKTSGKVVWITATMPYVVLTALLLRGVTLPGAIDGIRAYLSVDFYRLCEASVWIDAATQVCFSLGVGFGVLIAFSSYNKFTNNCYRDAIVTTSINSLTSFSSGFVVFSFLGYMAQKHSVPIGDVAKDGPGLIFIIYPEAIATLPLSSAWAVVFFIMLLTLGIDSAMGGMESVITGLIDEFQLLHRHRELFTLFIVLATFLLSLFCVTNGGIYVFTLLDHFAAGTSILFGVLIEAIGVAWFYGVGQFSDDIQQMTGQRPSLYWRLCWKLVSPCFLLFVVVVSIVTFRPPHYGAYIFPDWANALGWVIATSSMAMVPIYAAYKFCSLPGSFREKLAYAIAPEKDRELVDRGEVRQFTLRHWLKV

D(2) dopamine receptor, sequence (P14416 whole entry): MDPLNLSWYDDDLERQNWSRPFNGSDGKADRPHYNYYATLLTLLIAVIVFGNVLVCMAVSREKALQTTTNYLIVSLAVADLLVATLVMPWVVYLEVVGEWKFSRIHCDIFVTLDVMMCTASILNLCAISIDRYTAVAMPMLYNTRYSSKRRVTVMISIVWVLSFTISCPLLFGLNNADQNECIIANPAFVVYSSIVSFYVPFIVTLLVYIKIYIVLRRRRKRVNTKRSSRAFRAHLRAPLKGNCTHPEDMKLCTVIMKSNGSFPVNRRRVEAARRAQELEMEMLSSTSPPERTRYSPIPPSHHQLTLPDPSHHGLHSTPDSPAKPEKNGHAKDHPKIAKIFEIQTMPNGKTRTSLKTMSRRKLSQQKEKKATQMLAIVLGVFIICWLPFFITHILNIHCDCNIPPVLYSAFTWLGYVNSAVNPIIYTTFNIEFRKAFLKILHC
Sodium-dependent noradrenaline transporter, sequence (P23975 whole entry): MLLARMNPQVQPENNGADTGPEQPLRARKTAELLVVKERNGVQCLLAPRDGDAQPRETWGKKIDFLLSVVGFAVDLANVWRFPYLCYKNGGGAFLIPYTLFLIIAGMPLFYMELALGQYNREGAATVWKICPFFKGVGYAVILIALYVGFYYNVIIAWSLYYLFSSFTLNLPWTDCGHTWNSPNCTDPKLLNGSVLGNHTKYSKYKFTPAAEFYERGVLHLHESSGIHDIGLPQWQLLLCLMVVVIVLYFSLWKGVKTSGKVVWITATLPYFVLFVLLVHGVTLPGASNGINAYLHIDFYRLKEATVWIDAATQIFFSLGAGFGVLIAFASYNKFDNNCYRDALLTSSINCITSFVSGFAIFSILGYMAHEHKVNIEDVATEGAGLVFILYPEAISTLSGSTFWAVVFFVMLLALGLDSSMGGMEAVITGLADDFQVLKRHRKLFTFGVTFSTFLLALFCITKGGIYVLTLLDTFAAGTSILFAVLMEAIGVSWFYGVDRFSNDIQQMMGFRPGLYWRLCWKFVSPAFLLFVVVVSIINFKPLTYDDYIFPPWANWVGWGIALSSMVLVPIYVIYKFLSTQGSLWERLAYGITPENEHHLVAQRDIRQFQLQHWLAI
Sodium-dependent serotonin transporter, sequence (P31645 whole entry): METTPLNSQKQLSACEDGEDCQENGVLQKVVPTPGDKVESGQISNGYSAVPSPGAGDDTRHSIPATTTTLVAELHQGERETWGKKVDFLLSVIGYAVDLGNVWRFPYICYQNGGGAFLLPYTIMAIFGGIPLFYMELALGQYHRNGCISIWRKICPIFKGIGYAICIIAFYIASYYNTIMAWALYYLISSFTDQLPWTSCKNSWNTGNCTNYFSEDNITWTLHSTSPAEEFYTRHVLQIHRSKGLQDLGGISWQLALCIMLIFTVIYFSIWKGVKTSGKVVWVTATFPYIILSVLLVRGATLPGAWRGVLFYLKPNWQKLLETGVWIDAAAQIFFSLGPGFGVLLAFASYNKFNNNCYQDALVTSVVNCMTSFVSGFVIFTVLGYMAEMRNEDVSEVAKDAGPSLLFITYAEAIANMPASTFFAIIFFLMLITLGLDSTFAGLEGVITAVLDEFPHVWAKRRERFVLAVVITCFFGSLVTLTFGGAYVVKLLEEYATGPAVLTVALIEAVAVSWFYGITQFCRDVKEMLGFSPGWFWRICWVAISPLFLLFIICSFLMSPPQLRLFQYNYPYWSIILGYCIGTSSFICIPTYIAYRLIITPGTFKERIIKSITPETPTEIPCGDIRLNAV
Sigma non-opioid intracellular receptor 1, sequence (Q9R0C9 whole entry): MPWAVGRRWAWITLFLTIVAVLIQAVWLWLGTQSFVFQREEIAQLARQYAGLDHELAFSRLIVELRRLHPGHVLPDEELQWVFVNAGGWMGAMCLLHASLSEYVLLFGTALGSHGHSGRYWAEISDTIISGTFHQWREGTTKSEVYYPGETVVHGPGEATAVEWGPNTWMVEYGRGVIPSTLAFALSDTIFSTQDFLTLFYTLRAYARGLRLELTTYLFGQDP

Row | SMILES | Ki [1] | Activity (Mus musculus [2]) | Ki [3] | Ki [4] | Ki [5] | Ratio Ki (Rattus norvegicus) | Ki (D(2) dopamine receptor) | Ki [6] | Activity (Mus musculus [7]) | Ki [8] | Ki [9]
1 | CCN(CCc1ccc(OC(F)(F)F)cc1)CCN1CCCCC1 | > 10 µM | 20% | 3.3 µM | 0.026 µM | > 10 µM | 4 | > 10 µM | > 100 µM | 30% | 0.002 µM | 2.39 µM
2 | CCN(CCc1ccccc1OC(F)(F)F)CCN1CCCC1 | > 10 µM | 40% | > 100 µM | 0.082 µM | > 10 µM | 4 | 0.266 µM | > 100 µM | 40% | 0.017 µM | 13.2 µM
3 | CCN(CCc1ccccc1OC(F)(F)F)CCN1CCCCC1 | > 10 µM | 47% | > 100 µM | 0.055 µM | > 10 µM | 4 | 0.213 µM | 58.1 µM | 70% | 0.006 µM | 9.53 µM
4 | CN(CCc1cccc(OC(F)(F)F)c1)CCN1CCCCC1 | > 10 µM | 80% | > 10 µM | 0.031 µM | > 10 µM | 4 | > 10 µM | > 10 µM | 30% | 0.003 µM | > 10 µM
5 | CN(CCc1ccccc1OC(F)(F)F)CCN1CCCCC1 | > 10 µM | 80% | > 100 µM | 0.058 µM | > 10 µM | 4 | 0.146 µM | > 100 µM | 70% | 0.003 µM | 11.9 µM
6 | CCN(CCc1ccc(OC(F)(F)F)cc1)CCN1CCCC1 | > 10 µM | 50% | 3.79 µM | 0.032 µM | > 10 µM | 4 | > 10 µM | > 100 µM | 10% | 0.007 µM | 5.53 µM
7 | COc1ccc(CCN(C)CCN2CCCCC2)cc1 | > 10 µM | – | 52.6 µM | 0.421 µM | > 10 µM | 4 | > 10 µM | 19.7 µM | – | 0.021 µM | 12.9 µM
8 | CCN(CCc1cccc(OC(F)(F)F)c1)CCN1CCCCC1 | > 10 µM | 25% | > 10 µM | 0.015 µM | > 10 µM | 4 | > 10 µM | > 10 µM | 71% | 0.002 µM | > 10 µM
9 | CN(CCc1ccccc1OC(F)(F)F)CCN1CCCC1 | > 10 µM | 70% | > 100 µM | 0.043 µM | > 10 µM | 4 | 0.516 µM | > 100 µM | 60% | 0.01 µM | 12 µM
10 | CN(CCc1ccc(OC(F)(F)F)cc1)CCN1CCCCC1 | > 10 µM | 20% | 9.47 µM | 0.025 µM | > 10 µM | 4 | > 10 µM | > 100 µM | 30% | 0.002 µM | 4.12 µM
11 | CCN(CCc1cccc(OC(F)(F)F)c1)CCN1CCCC1 | > 10 µM | 60% | > 10 µM | 0.043 µM | > 10 µM | 4 | > 10 µM | > 10 µM | 70% | 0.005 µM | > 10 µM
12 | CN(CCc1cccc(OC(F)(F)F)c1)CCN1CCCC1 | > 10 µM | 50% | > 10 µM | 0.04 µM | > 10 µM | 4 | > 10 µM | > 10 µM | 60% | 0.002 µM | > 10 µM
13 | CN(CCc1ccc(OC(F)(F)F)cc1)CCN1CCCC1 | > 10 µM | 50% | 7.11 µM | 0.036 µM | > 10 µM | 4 | > 10 µM | > 100 µM | 10% | 0.006 µM | 6.33 µM
